Screens: PubChem BioAssay, several laboratories
Hits are enriched below; roughly 2.8% of the tested compounds scored in any of these assays.
NPY2 pot ag: human NPY-Y2 potentiation or agonism, primary screen | P49146 | cells expressing NPY-Y2, potentiator/agonist read-out | activation, % at 3.6 µM | 220,000 compounds, 0.45% hits | AID 1359; in the data active = activation above about 27%;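 note: cells stimulated with NPY near EC25 plus isoproterenol at EC100; 0% = vehicle plus submaximal agonist and 100% = vehicle plus saturating agonist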
Target sequence (P49146 whole entry, looked up): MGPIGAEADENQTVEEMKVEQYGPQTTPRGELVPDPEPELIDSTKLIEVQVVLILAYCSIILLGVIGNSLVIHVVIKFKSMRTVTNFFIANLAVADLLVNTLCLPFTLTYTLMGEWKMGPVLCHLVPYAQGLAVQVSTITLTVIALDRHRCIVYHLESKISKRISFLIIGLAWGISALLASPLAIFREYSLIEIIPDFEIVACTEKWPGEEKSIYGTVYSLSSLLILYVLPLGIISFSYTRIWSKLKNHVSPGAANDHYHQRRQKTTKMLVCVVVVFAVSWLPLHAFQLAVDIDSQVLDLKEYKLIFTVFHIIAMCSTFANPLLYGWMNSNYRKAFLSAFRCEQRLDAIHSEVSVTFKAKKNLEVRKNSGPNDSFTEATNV
EP2 mod: modulates human prostaglandin E2 receptor EP2 signaling; P43116; EP2-expressing cells, cAMP HTRF FRET, PGE2 co-stimulation; induction, % at 25 µM; 260,000 compounds, 0.83% hits; AID 940;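 active = compounds whose cAMP rise, as percent of the full-agonist control response, exceeds 60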;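 note: rat C6 glioma line stably carrying human EP2 under a CMV promoter; the protocol text gives 20 µM as final concentration; 100% = response of wells given 1 µM PGE2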
NPY-Y1 PAM-ag: potentiators or agonists of human neuropeptide Y receptor Y1; P25929; NPY-Y1 expressing cells, potentiator/agonist activation; activation, % at 3.6 µM; 220,000 compounds, 0.37% hits; in the data active = activation above about 33%, passing the limit was not always enough;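 note: cells stimulated with NPY at EC10 then isoproterenol at EC100; 0% = low agonist plus stimulus and 100% = saturating agonist plus stimulus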
Target sequence (P25929 whole entry, looked up): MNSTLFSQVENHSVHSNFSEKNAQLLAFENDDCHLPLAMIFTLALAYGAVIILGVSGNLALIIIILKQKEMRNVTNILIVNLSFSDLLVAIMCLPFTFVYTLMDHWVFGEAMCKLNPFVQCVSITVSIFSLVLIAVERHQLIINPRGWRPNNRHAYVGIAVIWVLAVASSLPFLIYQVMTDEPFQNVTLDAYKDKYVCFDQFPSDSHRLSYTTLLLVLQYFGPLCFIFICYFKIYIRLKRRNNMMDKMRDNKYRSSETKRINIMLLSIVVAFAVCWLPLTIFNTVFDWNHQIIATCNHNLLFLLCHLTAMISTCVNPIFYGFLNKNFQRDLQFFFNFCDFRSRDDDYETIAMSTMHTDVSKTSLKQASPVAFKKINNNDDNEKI
NPY Y1 blocker: blocks the human neuropeptide Y Y1 receptor. P25929. HEK293-CNG Y1 cells, membrane potential fluorescence; NPY at EC95, then isoproterenol. inhibition, % at 3.6 µM. 200,000 compounds, 1% hits;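 active = inhibition above the campaign mean inhibition of all tested compounds plus 3 SD, cut at about 20% in these data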;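 note: 0% = DMSO wells given NPY plus isoproterenol and 100% = isoproterenol alone without NPY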
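Test system: HEK293 cells co-expressing NPY Y1 receptor and cyclic-nucleotide gated channel; Also added: NPY (25 nM), isoproterenol (1 µM), Ro 20-1724 (25 µM); Compound dosing: one concentration, 3.6 µM, in 0.4% DMSO; Timing: dye 3 h, compound 60 min room temperature, stimulation 45 min; Technique: Membrane-potential fluorescent dye readout.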
EP2 antag: inhibitors of human EP2 prostaglandin E2 receptor; C6 glioma cells expressing human EP2, cAMP TR-FRET; cells stimulated with saturating PGE2; inhibition, % at 25 µM; 260,000 compounds, 0.52% hits;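 active = percent inhibition above 40 after rounding to a whole number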;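 note: rat C6 glioma host cells with rolipram phosphodiesterase inhibitor present; the protocol text gives 20 µM as final concentration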
NPY Y2 blocker: NPY-Y2 (human) receptor antagonism | P49146 | NPY-Y2 expressing cells, antagonist mode | inhibition, % at 2.7 µM | 140,000 compounds, 0.99% hits | AID 793; in the data active = inhibition above about 17%;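 note: 0% = vehicle with agonist challenge and 100% = reference antagonist with challenge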
NPY-Y1 confirm: confirmation of human NPY-Y1 receptor potentiators or agonists. shares compounds with NPY-Y1 PAM-ag. cell-based NPY-Y1 potentiator/agonist assay. activation, % at 3.6 µM. 280 compounds, 20% hits. AID 1546; in the data active = activation above about 45%;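 note: cells challenged with NPY at its EC10 plus isoproterenol stimulus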
NPY-Y2 counter: NPY-Y2 potentiation or agonism as NPY-Y1 counter-screen. HEK293-CNG cells, membrane-potential fluorescence (FLIPR), 1536-well. 280 compounds, 20% hits. shares compounds with NPY-Y1 PAM-ag. activation, % at 3.6 µM; in the data active = activation above about 33%
NPY-Y1 ag: human NPY-Y1 agonism as potentiator counter-screen | shares compounds with NPY-Y1 PAM-ag | HEK293 Y1-CNGC, membrane potential fluorescence, agonist mode | activation, % at 3.6 µM | 280 compounds, 50% hits | AID 1697;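 active = percent activation above the mean of DMSO-only control wells plus 3 SD of those wells, cut at about 18% in these data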;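 note: cells challenged with isoproterenol plus Ro 20-1724 with no NPY in test wells; Y1 agonism lowers isoproterenol-driven cAMP and reduces probe fluorescence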
NPY-Y2 ag: human NPY-Y2 agonism as NPY-Y1 counter-screen. HEK293 Y2-CNGC, membrane potential fluorescence, agonist mode. 280 compounds, 67% hits. activation, % at 3.6 µM. shares compounds with NPY-Y1 PAM-ag;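 active = activation above the solvent-only control wells' mean plus 3 SD, cut at about 11% in these data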;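 note: 0% = DMSO with isoproterenol and 100% = 40 nM NPY maximal response; agonism lowers cAMP so well fluorescence drops in active wells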
CNGC counter: blocks cyclic nucleotide gated channel in NPY-Y1 counter-screen | AID 1704 | HEK293-CNG parental, isoproterenol cAMP, membrane potential fluorescence | shares compounds with NPY-Y1 PAM-ag | 280 compounds, 42% hits | inhibition, % at 3.6 µM;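 active = inhibition above the mean of stimulated solvent-only control wells plus 3 SD, cut at about 22% in these data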;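 note: 0% = isoproterenol-stimulated DMSO wells and 100% = unstimulated DMSO wells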
* marks the source's active call; other numbers are inactive results; . = no result given.

SMILES	NPY2 pot ag	EP2 mod	NPY-Y1 PAM-ag	NPY Y1 blocker	EP2 antag	NPY Y2 blocker	NPY-Y1 confirm	NPY-Y2 counter	NPY-Y1 ag	NPY-Y2 ag	CNGC counter
Cc1ccccc1C(=O)N1CCN(c2ccc(NC(=S)NC(=O)c3cccs3)cc2)CC1	15.4	-48.1	35.8*	-6.5	7.5	.	-0.4	14.3	11.2	15.3*	19.1
COc1ccc2cc(CN(Cc3ccco3)C(=S)Nc3ccc(C)cc3)c(=O)[nH]c2c1	.	5.6	.	.	10.5	.	.	.	.	.	.
CC(C)N=c1scc(-c2cccs2)n1/N=C/c1ccc(O)c(O)c1O	20.6	-63.1	52.2*	-4.2	11.7	-1.2	50.8*	39.2*	52.9*	25.9*	21.0
COc1cc2c(cc1NC(=O)CN1C(=O)NC3(CCc4ccccc43)C1=O)oc1ccccc12 (stereo not drawn)	19.4	-1.5	34.8*	-7.0	7.5	-1.8	61.9*	39.1*	37.1*	44.0*	44.7*
Cc1cc2cc(CN(CC3CCCO3)S(=O)(=O)c3cccc4nsnc34)c(=O)[nH]c2cc1C (stereo not drawn)	.	-33.1	.	.	14.1	.	.	.	.	.	.
Cc1noc2ncnc(Sc3ccc(Cl)cc3)c12	3.9	20.5	65.7*	-2.1	17.7	11.1	-4.0	-6.3	-11.0	5.6	-6.7
O=C1C2C3c4ccccc4C(Br)(c4ccccc43)C2C(=O)N1c1ccccc1O (stereo not drawn)	21.4	-5.4	37.7*	-3.2	9.5	-1.3	33.3	22.0	25.8*	14.7*	31.8*
CCn1ncc(Br)c1C(=O)Nc1ccc(F)c([N+](=O)[O-])c1	20.4	-46.5	45.4*	-12.0	11.9	-1.3	40.2	39.0*	39.9*	27.0*	35.6*
COc1ccc(C(=O)Nc2nc(-c3ccc(OC)c(OC)c3)c(C)s2)cc1OC	.	-49.9	.	.	13.8	.	.	.	.	.	.
CC(C)CCN1CCN(Cc2ccc(Sc3nncn3C)o2)CC1CCO (stereo not drawn)	1.3	-16.2	5.5	2.4	12.6	.	.	.	.	.	.
COC(=O)c1ccc(NC(=O)CN(c2ccc(OC)cc2)S(C)(=O)=O)cc1	8.8	-6.1	42.9*	-7.4	2.6	-5.4	30.4	16.4	40.8*	32.8*	31.6*
Cc1ccn2c(Nc3ccccc3C)c(-c3ccncc3)nc2c1	29.5	17.4	41.0*	-3.9	7.4	0.4	58.8*	49.7*	36.1*	50.0*	26.7*
COc1ccc(N2C(=O)/C(=C\c3ccco3)N=C2SCC(=O)NC(C)C)cc1Cl	1.6	-3.3	-23.4	9.4	8.2	15.0	.	.	.	.	.
CCCn1c(=N)c(C(=O)NCc2ccc3c(c2)OCO3)cc2c(=O)n3cccc(C)c3nc21	-17.0	-29.7	7.1	4.9	8.7	2.3	.	.	.	.	.
CCn1c2c(c(=N)c3c1CCC3)CCC2	18.1	2.4	4.4	-1.6	5.2	1.9	.	.	.	.	.
CCCc1nnc(NC(=O)CCCOc2cc(C)ccc2C)s1	.	-17.6	.	.	10.5	.	.	.	.	.	.
Cc1noc(-c2ccc(C(F)(F)F)cc2)c1NC(=O)Nc1ccc(Cl)cc1	11.9	-33.7	62.9*	.	11.5	.	52.5*	30.6	53.2*	24.6*	37.4*
COc1ccc(-c2nc3n(c2NC(C)(C)C)CCN(C(=O)C2CC2)C3)cc1	.	-11.9	.	.	.	.	.	.	.	.	.
Cc1ccc2cc(C#N)c(SCC(=O)NCc3ccccc3)nc2c1C	.	9.3	.	.	10.5	.	.	.	.	.	.
O=C(O)c1ccc(S(=O)(=O)Nc2cc3sc(=O)oc3c3ccccc23)cc1	.	13.2	.	.	6.5	.	.	.	.	.	.
COC(=O)CC1(C(=O)OC)Oc2ccc(Br)cc2C(=O)N1c1cc(Cl)c(Cl)cc1Cl (stereo not drawn)	17.7	4.8	48.9*	.	17.8	.	22.0	4.9	10.2	6.7	19.8
Cc1ccc2cc(CN(Cc3ccc(F)cc3)C(c3nnnn3C3CCCC3)C(C)C)c(=O)[nH]c2c1 (stereo not drawn)	.	14.7	.	.	6.8	.	.	.	.	.	.
COC(=O)COc1ccc(S(=O)(=O)NCCC2=CCCCC2)cc1Cl	20.1	7.3	55.8*	0.6	8.4	4.8	57.4*	31.4	52.3*	39.3*	49.1*
S=C(NCc1ccco1)N/N=C/c1ccccc1Cl	-4.1	3.4	-2.9	9.0	3.9	6.9	.	.	.	.	.
Cc1ccc(S(=O)(=O)N(CC(=O)N2CCC(C)CC2)Cc2ccccc2F)cc1	19.7	9.0	79.1*	2.6	6.8	1.4	-5.2	-0.2	-10.5	-5.9	1.3
SMILES	NPY2 pot ag	EP2 mod	NPY-Y1 PAM-ag	NPY Y1 blocker	EP2 antag	NPY Y2 blocker	NPY-Y1 confirm	NPY-Y2 counter	NPY-Y1 ag	NPY-Y2 ag	CNGC counter
Cc1cc(C)nc(N2CCCC(C(=O)Nc3ccc4c(c3)OCO4)C2)n1 (stereo not drawn)	-20.6	1.6	-14.8	9.8	6.7	2.6	.	.	.	.	.
N#Cc1c(-c2ccccc2)c(-c2ccccc2)nn(CC(=O)NNC(=O)Nc2ccc(Cl)c(Cl)c2)c1=O	5.2	8.8	38.4*	-10.2	7.1	-1.3	43.1	27.6	34.4*	32.2*	32.3*
COCCCNc1nc2c(c(=O)[nH]c(=O)n2C)n1CC(O)COc1ccccc1 (stereo not drawn)	29.1	19.6	95.6*	5.0	9.9	-0.5	3.5	1.5	-1.3	12.0*	8.5
COc1ccc2cc(C3(C)NC(=O)NC3=O)ccc2c1 (stereo not drawn)	7.5	-4.8	67.8*	-7.5	11.9	-0.7	0.3	-4.8	-6.0	-3.2	-8.0
CCOC(=O)C1=C(c2ccccc2)NC(=O)NC1c1cc(Br)c(O)c(OC)c1 (stereo not drawn)	11.5	28.4	42.0*	-3.3	7.5	.	0.0	3.1	-2.9	1.0	-2.0
COc1ccccc1OCc1nnc(SCC(=O)Nc2cc(C(F)(F)F)ccc2Cl)n1C	.	-12.9	.	.	7.3	.	.	.	.	.	.
CC(=O)c1sc(Nc2nc3ccc(F)cc3s2)nc1C	17.5	.	45.0*	-19.8	12.2	-4.8	28.0	15.1	16.4	20.1*	18.5
